Test results: ChEMBL document CHEMBL1821641, “Synthesis and biological evaluation of 1-substituted-3(5)-(6-methylpyridin-2-yl)-4-(quinoxalin-6-yl)pyrazoles as transforming growth factor-β type 1 receptor kinase inhibitors” (Eur J Med Chem, 2011)

Columns and labels:
TGF-beta receptor type-1 = biological target: T1, TGF-beta receptor type-1 (Homo sapiens, UniProt P36897); assay: Inhibition of human recombinant GST-fused ALK5 expressed in insect Sf9 cells using casein as substrate by radiometric kinase assay
T1 sequence (P36897 whole entry): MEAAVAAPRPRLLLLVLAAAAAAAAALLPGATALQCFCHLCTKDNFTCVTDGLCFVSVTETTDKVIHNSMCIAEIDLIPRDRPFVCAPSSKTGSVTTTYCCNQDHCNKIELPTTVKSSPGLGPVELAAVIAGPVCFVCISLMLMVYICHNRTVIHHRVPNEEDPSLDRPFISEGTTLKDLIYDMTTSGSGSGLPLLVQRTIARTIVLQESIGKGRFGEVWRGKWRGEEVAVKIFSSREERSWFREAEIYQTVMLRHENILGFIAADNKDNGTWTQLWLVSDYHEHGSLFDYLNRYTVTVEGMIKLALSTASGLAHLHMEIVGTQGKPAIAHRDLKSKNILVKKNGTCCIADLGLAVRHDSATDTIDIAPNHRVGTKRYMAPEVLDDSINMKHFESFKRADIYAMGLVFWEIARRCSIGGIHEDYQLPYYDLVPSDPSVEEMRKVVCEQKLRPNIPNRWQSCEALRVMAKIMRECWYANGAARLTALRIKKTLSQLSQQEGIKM

[1] = biological target: Mitogen-activated protein kinase 14 (Homo sapiens, UniProt Q16539); assay: Inhibition of human recombinant p38alpha expressed in Escherichia coli using ATF2 as substrate by radiometric kinase assay
Mitogen-activated protein kinase 14, sequence (Q16539 whole entry): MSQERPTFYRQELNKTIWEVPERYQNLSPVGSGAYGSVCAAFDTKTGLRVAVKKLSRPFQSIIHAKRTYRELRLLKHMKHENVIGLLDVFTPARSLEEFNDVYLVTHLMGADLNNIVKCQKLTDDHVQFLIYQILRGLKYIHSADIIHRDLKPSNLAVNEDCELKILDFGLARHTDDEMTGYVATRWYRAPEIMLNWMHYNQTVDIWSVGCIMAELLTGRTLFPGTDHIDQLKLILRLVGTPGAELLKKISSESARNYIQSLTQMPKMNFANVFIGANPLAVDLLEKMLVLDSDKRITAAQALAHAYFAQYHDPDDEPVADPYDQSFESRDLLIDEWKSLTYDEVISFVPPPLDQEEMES

Homo sapiens = species on record: Homo sapiens; assay: Selectivity index, ratio of IC50 for human recombinant p38alpha to IC50 for human recombinant ALK5
Outline: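 Ratio of IC50 values from two radiometric (33P) protein kinase assays run by a contract lab. ALK5 assay: human recombinant GST-fusion kinase domain expressed in Sf9 cells via baculovirus, with casein as substrate. p38α assay: untagged human recombinant enzyme expressed in E. coli and Ni-agarose purified, with ATF2 as substrate, tested up to 1 μM. Index = IC50 p38α / IC50 ALK5.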

[2] = Chemical stability of compound; assay type: physicochemical

Row | Compound | IC50 (TGF-beta receptor type-1) | IC50 [1] | Ratio IC50 (Homo sapiens) | Stability [2]
1 | Cc1cccc(-c2nn(CC(=O)Nc3cccc(C(N)=O)c3)cc2-c2ccc3nc(C)c(C)nc3c2)n1 | > 1000 nM | > 1000 nM | – | –
2 | Cc1cccc(-c2[nH]c(Cc3cccc(C(N)=O)c3)nc2-c2ccc3nccnc3c2)n1 | – | – | 28 | –
3 | Cc1cccc(-c2nn(CC(=O)Nc3cccc(C#N)c3)cc2-c2ccc3nccnc3c2)n1 | 153 nM | > 1000 nM | > 7 | –
4 | Cc1cccc(-c2nn(CC(=O)Nc3ccccc3)cc2-c2ccc3nccnc3c2)n1 | 38 nM | > 1000 nM | > 26 | –
5 | Cc1cccc(-c2nn(CC(=S)Nc3cccc(C#N)c3)cc2-c2ccc3nccnc3c2)n1 | 26 nM | > 1000 nM | > 38 | –
6 | Cc1cccc(-c2nn(CC(=S)Nc3ccccc3)cc2-c2ccc3nc(C)c(C)nc3c2)n1 | > 1000 nM | > 1000 nM | – | –
7 | Cc1cccc(-c2c(-c3ccc4nccnc4c3)cnn2CC(=O)Nc2cccc(C#N)c2)n1 | 737 nM | > 1000 nM | > 1 | –
8 | Cc1cccc(-c2nn(CC(=S)Nc3ccccc3)cc2-c2ccc3nccnc3c2)n1 | 13 nM | > 1000 nM | > 77 | Stable
9 | Cc1cccc(-c2c(-c3ccc4nccnc4c3)cnn2CC(=O)Nc2ccccc2)n1 | 143 nM | > 1000 nM | > 7 | –
10 | Cc1cccc(-c2nn(CC(=S)Nc3cccc(C#N)c3)cc2-c2ccc3nc(C)c(C)nc3c2)n1 | > 1000 nM | > 1000 nM | – | –
11 | Cc1cccc(-c2nn(CCC(=O)Nc3ccccc3)cc2-c2ccc3nccnc3c2)n1 | 82 nM | > 1000 nM | > 12 | –

Other lines, results leading:

Row | IC50 (TGF-beta receptor type-1) | IC50 [1] | Ratio IC50 (Homo sapiens) | Stability [2] | Compound
12 | > 1000 nM | > 1000 nM | – | – | Cc1cccc(-c2nn(CC(=O)Nc3cccc(C#N)c3)cc2-c2ccc3nc(C)c(C)nc3c2)n1
13 | > 1000 nM | > 1000 nM | – | – | Cc1cccc(-c2nn(CCC(=O)Nc3cccc(C#N)c3)cc2-c2ccc3nc(C)c(C)nc3c2)n1
14 | 48 nM | > 1000 nM | > 21 | – | Cc1cccc(-c2nn(CC(=O)Nc3cccc(C(N)=O)c3)cc2-c2ccc3nccnc3c2)n1
15 | > 1000 nM | > 1000 nM | – | – | Cc1cccc(-c2nn(CC(=O)Nc3ccccc3)cc2-c2ccc3nc(C)c(C)nc3c2)n1
16 | > 1000 nM | > 1000 nM | – | – | Cc1cccc(-c2c(-c3ccc4nc(C)c(C)nc4c3)cnn2CC(=O)Nc2cccc(C#N)c2)n1
17 | > 1000 nM | > 1000 nM | – | – | Cc1cccc(-c2c(-c3ccc4nc(C)c(C)nc4c3)cnn2CC(=O)Nc2ccccc2)n1
